Hits are enriched below; roughly 3.9% of the tested compounds scored in any of these assays.
HTR2A ag = activates the mouse 5-HT2A serotonin receptor | AID 624169 | actives 0.66% (n = 360,000) | activation, % at 7.6 µM | P35363 | CHO-K1 mHTR2A beta-arrestin complementation, luminescence; percent of 30 µM serotonin response;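 active means activation above a run cutoff, the mean activation of all tested compounds plus 3 SD, cut at about 14% in these data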
M1 antag = blocks human M1 muscarinic receptor. P11229. actives 1.3% (n = 360,000). CHO-K1 hM1, Fluo-8 calcium fluorescence, ACh EC80 antagonist. inhibition, % at 3 µM;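 active means percent inhibition above its own plate's cutoff, namely the mean of that plate's compound wells plus 3 SD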;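 further: peak over basal fluorescence ratio during 140 s after agonist addition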
Target sequence (P11229 whole entry, looked up): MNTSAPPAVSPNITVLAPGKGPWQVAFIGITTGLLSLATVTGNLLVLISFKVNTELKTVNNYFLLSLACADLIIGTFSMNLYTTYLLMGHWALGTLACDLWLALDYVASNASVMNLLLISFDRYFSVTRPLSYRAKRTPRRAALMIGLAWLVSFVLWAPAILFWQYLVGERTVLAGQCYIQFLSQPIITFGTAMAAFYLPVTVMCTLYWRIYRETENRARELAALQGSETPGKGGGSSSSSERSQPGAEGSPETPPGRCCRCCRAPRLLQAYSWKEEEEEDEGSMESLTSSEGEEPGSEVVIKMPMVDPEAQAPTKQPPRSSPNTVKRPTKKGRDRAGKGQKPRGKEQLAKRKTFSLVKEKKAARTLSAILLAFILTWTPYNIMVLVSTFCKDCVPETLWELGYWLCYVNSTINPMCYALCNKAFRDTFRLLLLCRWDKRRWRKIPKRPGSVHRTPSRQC
CHRM1 agonist = activates human CHRM1 receptor | P11229 | CHO-K1 hM1, Fluo-8 calcium fluorescence, agonist mode; 0% DMSO, 100% acetylcholine EC100 | activation, % at 3 µM | actives 0.33% (n = 360,000) | AID 588814;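 active means activation above the run's mean compound activation plus 3 SD, cut at about 16% in these data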;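 further: peak over basal fluorescence ratio within a 140 s kinetic read after compound addition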
TAAR1 antag = antagonists of human TAAR1 | Q96RJ0 | CHO RD-HGA16 TAAR1, Fluo-8 calcium fluorescence, antagonist | inhibition, % at 3 µM | actives 1.5% (n = 360,000) | AID 624466;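 active means inhibition above a per-plate cutoff, the mean inhibition of test compounds on that plate plus 3 SD, cut at about 49% in these data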
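Assay system: RD-HGA16 CHO cells with stable hTAAR1 and Gα16 / Reagent: EC80 β-phenethylamine stimulus / Doses: 3 µM, single point / Timing: dye loading 75 min at 37 °C, then 30 min room temperature / Measured by: Fluo-8 intracellular calcium dye fluorescence, real-time kinetic reads / Controls: vehicle wells and EC80 agonist wells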
CHRM1 PAM = human CHRM1 positive allosteric modulation; P11229; CHO-K1 hM1, Fluo-8 calcium fluorescence, ACh EC20; 0% = ACh EC20, 100% = maximal ACh; activation, % at 3 µM; actives 0.088% (n = 360,000); AID 588819; in the data active means activation above about 19%, passing the limit was not always enough
TAAR1 agonist = human TAAR1 agonism; Q96RJ0; CHO RD-HGA16 TAAR1, Fluo-8 calcium fluorescence; vehicle wells 0%, saturating PEA agonist 100%; activation, % at 3 µM; actives 0.99% (n = 360,000);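 active means activation above the mean activation of all test compounds in the run plus 3 SD, cut at about 38% in these data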
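System: CHO RD-HGA16 cells carrying human TAAR1 plus Gα16; Incubation: 17-24 h seeding, 75 min 37 °C dye, 30 min RT; Measured by: Fluo-8 fluorescence, 5 s baseline then 140 s kinetic read; Control set: DMSO and PEA EC100; Replication: single well for each compound.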
TAAR1 nonsel count = nonselective antagonism, TAAR1 counter-screen. shares compounds with TAAR1 antag. counterscreen cell line, calcium fluorescence, antagonist mode. inhibition, % at 3 µM. actives 77% (n = 2,400); in the data active means inhibition above about 22%;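 further: CHO-Ga16 host cells stimulated with ATP at an EC80 level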
TAAR1 ant conf = confirmation of human TAAR1 antagonists; actives 40% (n = 2,400); AID 651785; inhibition, % at 3 µM; TAAR1-expressing cells, fluorescence antagonist read-out; shares compounds with TAAR1 antag; in the data active means inhibition above about 49%;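 further: CHO-Ga16 host cells challenged with agonist PEA near its EC80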
Ga16 nonsel ag = nonselective Ga16 agonism, counter-screen; shares compounds with TAAR1 antag; actives 18% (n = 2,400); activation, % at 3 µM; AID 651953; Ga16-expressing cells, calcium fluorescence, agonist counterscreen; in the data active means activation above about 12%
TAAR1 ag counter = counter-screen for human TAAR1 antagonists: TAAR1 agonists; hTAAR1 cell line, fluorescence activation, agonist mode; actives 2% (n = 2,400); shares compounds with TAAR1 antag; AID 651955; activation, % at 3 µM; in the data active means activation above about 37%;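 further: CHO cells stably expressing TAAR1 with calcium dye readout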
Hits are given with their value; 0 = inactive; - = not tested or not shown.

SMILES	HTR2A ag	M1 antag	CHRM1 agonist	TAAR1 antag	CHRM1 PAM	TAAR1 agonist	TAAR1 nonsel count	TAAR1 ant conf	Ga16 nonsel ag	TAAR1 ag counter
COc1ccccc1NC(=O)c1ccc(NC(=O)COC(=O)CCC2CCCC2)cc1	0	0	0	58	0	0	0	0	0	0
c1ccc(COc2cccc(-c3cc4nc(NCCc5ccncc5)ccn4n3)c2)cc1	0	0	0	71	0	0	38	51	0	0
COc1ccc(Br)cc1CN1CCN(S(=O)(=O)Cc2ccccc2)CC1	0	0	0	56.5	0	0	0	0	0	0
O=S1(=O)N[C@@H](Cc2ccccc2)COc2cccc(N3CCN(Cc4ccccc4F)CC3)c21	0	-	-	71	-	0	35	50	0	0
O=C1OC[C@H]2CCCN2C(=O)[C@@H](CC(=O)N(CCO)Cc2ccccc2)C/C=C\C[C@@H]1Cc1ccc(F)cc1	0	0	0	56.5	0	0	25.2	0	0	0
COc1ccc(C2=NOC(Cn3nc(C(=O)NCc4cccc(Br)c4)cc3-c3ccccc3)C2)cc1 (configuration not stated)	0	0	0	57	0	0	30	0	0	0
COc1ccc2oc(=O)c(/C(C)=N/Nc3ccccc3)cc2c1	0	0	0	0	0	0	-	-	-	-
CCOC(=O)C1=C(C(=O)OCC)C2N(Cc3ccc(C(F)(F)F)cc3)c3ccccc3[C@@]23C[C@@H](C(=O)OC)N(S(=O)(=O)c2ccc(OC)cc2)C3=N1 (some centres not stated)	-	-	-	0	-	0	-	-	-	-
O=C(NCC(c1cccs1)N1CCOCC1)c1cc(S(=O)(=O)N2CCOCC2)ccc1Cl (configuration not stated)	0	0	0	0	0	0	-	-	-	-
COc1cccc(CCN2CCC(CNS(=O)(=O)c3cc(-c4cc(C)no4)ccc3C)CC2)c1	0	0	0	0	0	0	-	-	-	-
O=C(c1cc(-c2cccc3ccccc23)nc2ccccc12)N1CCN(CCO)CC1	0	0	0	54	0	0	28	0	0	0
COc1cc(C(=O)OCc2csc(CC(=O)Nc3cc(C)ccc3C)n2)ccc1OC(F)F	0	0	0	66	0	0	42	53	0	0
COc1ccc(-c2coc3c(C(=O)Nc4cccc(C(C)=O)c4)cccc23)c(C)c1	0	0	0	57.2	0	0	30.9	0	0	0
COc1ccc(CN(Cc2cc3ccc(C)cc3[nH]c2=O)Cc2nnnn2C2CCCC2)cc1	0	0	0	55.8	0	0	0	0	0	0
O=C(CSc1ccc(Cl)cc1)N1CCN(c2c(Cl)cccc2[N+](=O)[O-])CC1	0	0	0	65	0	0	25	0	0	0
CN1CCN(C(c2ccc(F)cc2)c2ccc3cccnc3c2O)CC1 (configuration not stated)	0	0	0	-	0	-	-	-	-	-
CCc1ccccc1S(=O)(=O)Cc1ccc(C(=O)N2CCN(c3ccccc3OC)CC2)o1	0	0	0	72	0	0	29	50	18	38
CCCCC(Nc1ncnc2ccccc12)C(=O)O (configuration not stated)	0	0	0	0	0	0	-	-	-	-
CCOC(=O)C1(C)CCN1C(=O)c1csnn1 (configuration not stated)	0	0	0	0	0	0	-	-	-	-
Cc1cc(C)c2c(N)c(C(=O)NC3CCCC3)sc2n1	0	0	0	0	0	0	-	-	-	-
O=C(Cn1nnc(-c2ccccc2)n1)NCC(=O)Nc1ccc(F)c(F)c1F	0	0	0	0	0	0	-	-	-	-
COc1ccc(-c2csc(NC(=S)NC(=O)/C=C/c3ccco3)n2)cc1OC	0	0	0	63.2	0	0	29.3	56.6	0	0
O=C1Nc2ccccc2C(=O)N2C[C@@H](O)C[C@H]12	0	0	0	0	0	0	-	-	-	-
CCOC(=O)c1ccc(Nc2cc(C)nc(-c3ccccc3O)n2)cc1	0	0	0	53	0	0	26	0	0	0
COc1ccc(C(=O)Nc2ccc(N3CCCC3)cc2)cc1	0	0	0	0	0	0	-	-	-	-
SMILES	HTR2A ag	M1 antag	CHRM1 agonist	TAAR1 antag	CHRM1 PAM	TAAR1 agonist	TAAR1 nonsel count	TAAR1 ant conf	Ga16 nonsel ag	TAAR1 ag counter
CCc1ncc(CN2CCCCC2C(=O)Nc2ccc(Oc3ccccc3)nc2)cn1 (configuration not stated)	0	0	0	0	0	0	-	-	-	-
O=C(Nc1ccc(NC(=O)C2CCCCC2)nc1)c1cccc(F)c1	0	0	0	0	0	0	-	-	-	-
Cc1nn(CC(=O)NCCc2ccco2)c(=O)c2nn(-c3ccccc3)c(C)c12	0	0	0	0	0	0	-	-	-	-
O=C(NCc1cccs1)C1CCC(CNS(=O)(=O)c2ccc(Br)s2)CC1 (configuration not stated)	0	0	0	57.0	0	0	0	53.0	0	39.1
CCSc1ccccc1C(=O)NC1CCCCC1	0	0	0	0	0	0	-	-	-	-
O=C(CN(c1ccc2c(c1)OCCO2)S(=O)(=O)c1ccccc1)NCc1ccc(Cl)cc1	0	0	0	74.8	0	0	26.1	61.7	0	0
COc1ccc(CNC(=O)C(c2ccco2)N(C(=O)c2ccccn2)c2ccccc2)cc1 (configuration not stated)	0	0	0	64	0	0	22	0	0	0
CN(C)CCNC(=O)C(c1ccccc1)c1ccccc1	0	0	0	0	0	0	-	-	-	-
Cn1cccc1/C=N\NC(=O)C1COc2ccc(C(C)(C)C)cc2O1 (configuration not stated)	0	0	0	51	0	0	25	0	0	0
Cc1ccc(C(=O)N2CCN(Cc3nc4sc5c(c4c(=O)[nH]3)CCCC5)CC2)cc1	0	0	0	0	0	0	-	-	-	-
Cc1nc2ccccc2c2oc(C(=O)N3CCc4ccccc4C3)cc12	0	0	0	58.1	0	0	26.4	49.2	14.6	0
COc1ccc(NC(=O)CSCC(=O)N(C)CCOc2ccc(Cl)cc2)cc1	0	0	0	0	0	0	-	-	-	-
CCCN1CCC(Oc2cccc(C(=O)NCCc3ccccc3)c2)CC1	0	0	0	0	0	0	-	-	-	-
CCNC(=S)NNC(=O)c1cc(-c2cccc(OC)c2)nc2ccccc12	0	0	0	0	0	0	-	-	-	-
